TRPC6 act: mouse TRPC6 channel activators, primary screen, cell-based, HEK293, membrane potential dye; actives 0.13% (n = 310,000); B-score at 10 µM; HEK293-TRPC6 membrane potential dye fluorescence; active compounds read high; AID 2550, 2010;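 active = B-score of the integrated fluorescence ratio above library mean plus 3 SD, and starting fluorescence ratio within library mean plus 5 SD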;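 also: higher score means more depolarization so channel activation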
Target sequence (Q61143 whole entry, looked up): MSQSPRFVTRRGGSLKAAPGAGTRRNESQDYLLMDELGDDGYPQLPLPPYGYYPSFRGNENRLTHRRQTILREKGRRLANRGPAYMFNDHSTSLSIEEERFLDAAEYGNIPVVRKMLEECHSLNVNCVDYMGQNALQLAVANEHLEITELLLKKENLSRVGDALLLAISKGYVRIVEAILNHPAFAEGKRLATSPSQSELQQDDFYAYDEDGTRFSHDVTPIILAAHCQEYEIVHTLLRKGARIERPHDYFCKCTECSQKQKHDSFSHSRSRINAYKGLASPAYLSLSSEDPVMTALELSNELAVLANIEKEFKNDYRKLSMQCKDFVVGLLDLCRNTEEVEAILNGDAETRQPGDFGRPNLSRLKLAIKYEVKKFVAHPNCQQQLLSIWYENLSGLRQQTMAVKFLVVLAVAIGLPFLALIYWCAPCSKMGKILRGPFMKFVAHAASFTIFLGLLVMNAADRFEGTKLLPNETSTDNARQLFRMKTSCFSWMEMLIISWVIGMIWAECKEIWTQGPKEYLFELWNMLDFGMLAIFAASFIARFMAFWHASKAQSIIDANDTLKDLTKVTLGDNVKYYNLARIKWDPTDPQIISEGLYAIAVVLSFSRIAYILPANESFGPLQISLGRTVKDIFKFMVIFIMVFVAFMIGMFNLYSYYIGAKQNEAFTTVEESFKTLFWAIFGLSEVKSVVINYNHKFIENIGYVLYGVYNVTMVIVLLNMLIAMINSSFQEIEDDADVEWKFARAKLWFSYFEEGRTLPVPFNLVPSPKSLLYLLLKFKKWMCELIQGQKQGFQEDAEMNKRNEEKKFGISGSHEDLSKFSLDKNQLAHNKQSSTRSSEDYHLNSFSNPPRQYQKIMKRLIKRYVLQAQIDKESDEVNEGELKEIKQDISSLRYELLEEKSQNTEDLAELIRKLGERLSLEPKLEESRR
TRPC4 agonist: activators of mouse TRPC4 channel, primary screen, Fluo4 calcium, HEK293 TRPC4beta/mu-opioid cells; B-score at 10 µM; actives 0.49% (n = 310,000); Short transient receptor potential channel 4 (Mus musculus), Q9QUQ5; Fluo4 calcium fluorescence; active compounds read high;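 active = B-score above 5 SD of library B-scores, and initial fluorescence ratio not above library mean plus 5 SD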;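 also: positive B-score marks a calcium rise read as TRPC4 activation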
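System – HEK293 cells stably co-expressing mouse TRPC4beta and mu-opioid receptor · Signal – Fluo4 calcium-sensitive dye fluorescence, kinetic, 1 Hz baseline · Benchmarks – buffer (low) and maximal DAMGO (high) · Read-out – B score of integrated fluorescence ratio per well · Incubation – dye loading 45 min room temperature, 110 s kinetic read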
TRPC6 inh: mouse TRPC6 channel inhibitors, primary screen, cell-based, HEK293, membrane potential dye. Short transient receptor potential channel 6 (Mus musculus), Q61143. B-score at 10 µM. ACh-evoked depolarization; active compounds read low. actives 1.1% (n = 310,000). AID 2553, 2010;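 active = B-score under library mean minus 3 SD, initial fluorescence not abnormally high, positive integrated signal ratio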;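 also: B-score derived from integrated fluorescence ratio over the kinetic read; more negative B-score means stronger inhibition of depolarization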
TRPC4 inh: inhibitors of mouse TRPC4 channel, primary screen, Fluo4 calcium, HEK293 TRPC4beta/mu-opioid cells. Short transient receptor potential channel 4 (Mus musculus), Q9QUQ5. DAMGO-evoked Fluo4 calcium flux; active compounds read low. B-score at 10 µM. actives 0.39% (n = 300,000);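 active = B-score over 3 SD under the library average, no early fluorescence shift, positive overall ratio signal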
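Assay system: HEK293 cells with stable TRPC4beta plus mu-opioid receptor expression. Dosing: single dose. Measured by: Fluo4 Ca2+ flux fluorescence. Also added: DAMGO in two steps, submaximal then maximal. Read-out: B score from integrated Fluo4 fluorescence ratio.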
TRPC4 PAM: positive allosteric modulators of TRPC4, primary screen, cell-based, mouse TRPC4beta, HEK293 mu-opioid, Fluo-4 calcium; AID 2227, 2009; actives 0.42% (n = 310,000); DAMGO EC20, Fluo-4 Ca2+ flux; active compounds read high; Short transient receptor potential channel 4 (Mus musculus), Q9QUQ5; B-score at 10 µM;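 active = B-score of calcium response area above 5 SD of library B-scores, with initial fluorescence ratio within 5 SD of library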;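 also: B-score of integrated fluorescence ratio over time as area under calcium response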
TRPC4 spec 2: second check of whether TRPC6 inhibitors also affect mouse TRPC4; shares compounds with TRPC6 inh; HEK293 TRPC4/MOR, membrane potential dye fluorescence; channel activated by saturating DAMGO dose; inhibition, % at 10 µM; actives 42% (n = 920); AID 2776;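 active = compounds whose fluorescence signal differed from control wells by over 3 SD, either direction, in both duplicate plates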
TRPC4 spec: mouse TRPC4 modulation by TRPC6 hits, confirmation, selectivity assay for TRPC6 inhibitor project, cell-based, HEK293 TRPC4/mu-opioid, membrane potential dye; actives 61% (n = 920); AID 2777, 2010; activity change, negative = inhibition, % at 10 µM; membrane potential fluorescence; shares compounds with TRPC6 inh;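 active = rise or fall in signal beyond 3 SD of buffer-only wells in both replicate plates, either sign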;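 also: integrated kinetic ratio of fluorescence range over baseline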
HEK293 MPD ctr 2-1: nonspecific membrane potential effects, parental HEK293, confirmation, counter-screen for TRPC6 inhibitor project, cell-based, second counter screen; AID 2779, 2010; parental HEK293 membrane potential dye fluorescence; maximal acetylcholine challenge after compound addition; signal change vs control, % at 10 µM; shares compounds with TRPC6 inh; actives 31% (n = 920);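 active = membrane potential signal moving either way by over 3 SD of the maximum-effect control, in both duplicate plates, meaning non-specific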
HEK293 MPD ctr-1: membrane potential modulation in parental HEK293, confirmation, counter-screen for TRPC6 inhibitor project, cell-based | shares compounds with TRPC6 inh | parental HEK293 membrane potential dye fluorescence | membrane potential signal change, % at 10 µM | actives 60% (n = 920) | AID 2780, 2010;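 active = membrane potential signal shifting up or down by more than 3 SD of buffer-only wells, on both duplicate plates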
HEK293 MPD ctr-2: parental HEK293 membrane potential modulation, confirmation, counter-screen for TRPC6 modulator project, cell-based. shares compounds with TRPC6 inh. membrane potential dye fluorescence. membrane potential signal change, % at 10 µM. actives 51% (n = 2,400). AID 488924, 2010;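 active = membrane potential signal moves up or down beyond 5 SD from buffer-only wells, on both duplicate plates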
HEK293 MPD ctr 2-2: second counter-screen for TRPC6 modulators: effect in parental HEK293 cells; shares compounds with TRPC6 inh; membrane potential dye fluorescence; after compound, maximal acetylcholine stimulation; inhibition, % at 10 µM; actives 14% (n = 2,400);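 active = membrane potential signal drops by more than 5 SD from the mean control signal, in both duplicate plates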;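 also: plate controls were acetylcholine ECmax control wells for no effect and buffer only wells for full effect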
TRPC4 ctr mod: TRPC4 modulation by TRPC6 hit compounds, confirmation, selectivity assay for TRPC6 modulator project, cell-based, HEK293 TRPC4/mu-opioid, membrane potential dye, mouse. membrane potential fluorescence. actives 69% (n = 2,400). percent change from control (negative = decrease, positive = increase), % at 10 µM. shares compounds with TRPC6 inh;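 active = membrane potential signal moved up or down beyond 5 SD of buffer control wells, in both duplicate plates, actives on both sides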;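 also: plate controls were assay buffer wells for no effect and DAMGO maximal-effect wells for full effect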
TRPC4 ctr inh 2: second check of whether TRPC6 modulators also affect mouse TRPC4. inhibition, % at 10 µM. AID 488928. HEK293 TRPC4/mu-opioid, membrane potential dye fluorescence; stimulated with maximal-effect DAMGO. shares compounds with TRPC6 inh. actives 55% (n = 2,400);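 active = drop in membrane potential signal beyond 5 SD of the control wells in both duplicate plates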;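 also: TRPC4 counter screen for TRPC6 hits run under conditions tuned for TRPC6 not TRPC4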
TRPC6 block conf: mouse TRPC6 channel inhibitors, confirmation, HEK293 cells, membrane potential dye, duplicate. shares compounds with TRPC6 inh. ACh-evoked depolarization. inhibition, % at 10 µM. actives 43% (n = 3,300). AID 488960, 2010;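 active = fluorescence ratio falls more than 5 SD below the full-stimulation control mean, in both duplicate runs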;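 also: integrated fluorescence ratio of peak minus minimum over baseline after agonist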
TRPC6 act conf: mouse TRPC6 channel activators, confirmation, HEK293 cells, membrane potential dye, duplicate; shares compounds with TRPC6 inh; HEK293-TRPC6 membrane potential dye fluorescence, FDSS; activation, % at 10 µM; actives 11% (n = 2,800); AID 488961, 2010;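 active = ratio signal rise beyond 5 SD above unstimulated control wells' mean, seen in both duplicate runs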;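 also: plate controls were buffer EC0 wells for no effect and acetylcholine ECmax response for full effect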
The depositor's hits bear a star; i = inactive; x = no result given. Sampled rows, rich in hits. Any-hit rate of the full collection: about 2.3%.

SMILES | TRPC6 act | TRPC4 agonist | TRPC6 inh | TRPC4 inh | TRPC4 PAM | HEK293 MPD ctr-2 | HEK293 MPD ctr 2-2 | TRPC4 ctr mod | TRPC4 ctr inh 2 | TRPC6 block conf | TRPC6 act conf | others
COc1ccc(C(=O)Nc2nnc(SCC(=O)NCc3ccco3)s2)c(OC)c1 | i | i | i | i | i | x | x | x | x | x | x
COc1ccccc1C(CNC(=O)CSc1ccc2ccccc2c1)N(C)C (stereo not given) | i | i | i | i | i | x | x | x | x | x | x
CCOC(=O)c1c(NC(=O)CSc2nnc(C)c(=O)[nH]2)sc2c1CCCC2 | i | i | i | i | i | x | x | x | x | x | x
O=C(Nc1ccccc1C(=O)NCCCN1CCOCC1)c1ccc(F)cc1 | i | i | i | i | i | x | x | x | x | x | x
CCCCN(CCCC)c1nc(OC)nc(-n2nnc(C(C)=O)c2C)n1 | 11* | i | i | i | i | 240%* | i | 57%* | i | i | 96%*
COc1ccc(CNC(=O)c2cc3c(=O)n4cccc(C)c4nc3n(CC3CCCO3)c2=N)cc1 (stereo not given) | i | i | i | i | i | x | x | x | x | x | x
CCCCOc1ccc(CSC2=NCCN2)cc1[N+](=O)[O-] | i | i | i | i | i | x | x | x | x | x | x
Cc1ccccc1OCC(O)Cn1c(=N)n(Cc2ccccc2)c2ccccc21 (stereo not given) | i | 64* | -5.1* | -6* | i | 120%* | i | 40%* | 102%* | 70%* | x
Cc1nc(N)nc(N)c1CCCc1ccc(Cl)c(Cl)c1 | i | i | -5.7* | i | i | i | i | i | 50%* | 40%* | i
CN(CCNC(=O)c1cc2c(=O)n(C)c3ccccc3c2n1C)Cc1ccccc1 | i | i | -5.2* | i | i | i | i | i | 56%* | i | i
C/C(=N\Nc1nc2ccccc2[nH]1)c1ccc2c(c1)OCO2 | i | i | -10* | -8* | i | x | x | x | x | 58%* | i | TRPC4 spec 2=40%*;TRPC4 spec=-20%*;HEK293 MPD ctr 2-1=38%*;HEK293 MPD ctr-1=-346%*
O=c1cc(-c2ccc(Cl)c(Cl)c2)[nH][nH]1 | i | i | -5.1* | i | i | i | i | i | i | i | i
CCCCNC(=O)Nc1nnc(C(C)(C)C)s1 | i | i | i | i | i | x | x | x | x | x | x
O=C(Nc1ccc(S(=O)(=O)N2CCCCC2c2cccnc2)cc1)c1c(F)cccc1F (stereo not given) | i | i | -5.1* | i | i | i | i | i | i | i | i
Cc1cccc(OCC(O)Cn2c(=N)n(Cc3ccccc3)c3ccccc32)c1 (stereo not given) | i | 55* | -5.7* | i | i | 145%* | i | 68%* | 112%* | 50%* | x
CC(=O)N(c1ccc(Cl)cc1)c1cn(C(C)=O)c2ccccc12 | i | i | i | i | i | x | x | x | x | x | x
Cc1nnc(SCC2=C(C(=O)O)N3C(=O)C(NC(=O)C(C)n4nc(C(F)(F)F)cc4C)C3SC2)s1 (stereo not given) | i | i | i | i | i | x | x | x | x | x | x
CCCCN(C)C(=O)Cn1nc(Cc2ccncc2)c2ccccc2c1=O | i | i | i | i | i | x | x | x | x | x | x
COc1ccc(/C=C(/NC(=O)/C=C/c2ccccc2)C(=O)N2CCOCC2)cc1 | i | i | -5.8* | i | i | i | i | i | i | 42%* | i
CN(C)C(C)(C)C#CC(O)(c1ccccc1)c1ccccc1 | i | i | -8.4* | i | i | x | x | x | x | 67%* | i | TRPC4 spec 2=i;TRPC4 spec=-0.1%*;HEK293 MPD ctr 2-1=11%*;HEK293 MPD ctr-1=4.5%*
CC(=O)c1cccc(Nc2cc(C)nc3ccccc23)c1 | i | i | -5.6* | i | i | -120%* | i | -20%* | 48%* | i | i
COc1ccc(NS(=O)(=O)c2cc(NC(=O)c3ccc(C)s3)ccc2N2CCOCC2)cc1 | i | i | i | i | i | x | x | x | x | x | x
CN1CCCC1CCNc1ccc2c(=O)c3ccccc3oc2c1 (stereo not given) | i | i | -9.5* | i | i | x | x | x | x | i | i | TRPC4 spec 2=74%*;TRPC4 spec=-10%*;HEK293 MPD ctr 2-1=i;HEK293 MPD ctr-1=i
CN(C1=C(NC(=O)c2ccc(Cl)cc2)C(=O)c2ccccc2C1=O)c1ccccc1 | i | i | -5.1* | i | i | -100%* | i | -32%* | 65%* | i | i

Screens: PubChem, Johns Hopkins Ion Channel Center
